Source: ChEMBL document CHEMBL1649165, “Activity profile in vitro of micafungin against Spanish clinical isolates of common and emerging species of yeasts and molds” (2009)
≈ marks a conversion by molar mass, not a printed value. *1 amine or outer side, *2 acyl side, *3 side chain or, on linkers, in order; H or OH if unused. Where a SMILES comes first, the peptide text is derived from it. Bridges are numbered along the chain shown (N, C = ends). [ ]: non-standard residue; d: D form. The star is where a group is joined. hTyr(3S-OH,4S-OH,3'-OSO3H) = N[C@H](C(=O)O)[C@H](O)[C@@H](O)c1ccc(O)c(OS(=O)(=O)O)c1; Orn(4R-OH,5R-OH) = O=C([C@H](C[C@@H](O)[C@@H](O)N[*:3])N[*:1])[*:2]; Pro(3S-OH,4S-Me) = C[C@H]1CN[C@H](C(=O)O)[C@H]1O; X1 = CCCCCOc1ccc(-c2cc(-c3ccc(C(=O)*)cc3)no2)cc1; Gln(3R-OH) = NC(=O)C[C@@H](O)[C@H](N)C(=O)O; Hyp = O=C(O)[C@@H]1C[C@@H](O)CN1

Legend:
Format in all cases: functional
[1] = tested on: Naganishia albida; test: Antimicrobial activity against Cryptococcus albidus by broth microdilution method
How it was run: (§1)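 Clinical isolates of nonfermentative yeasts, tested by broth microdilution following EUCAST recommendations. The only change from that method was a minor modification to improve growth.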

[2] = tested on: Trichosporon ovoides; test: Antimicrobial activity against Trichosporon ovoides by broth microdilution method
How it was run: (§2)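 Nonfermentative yeast clinical isolates (Rhodotorula, Trichosporon) tested by broth microdilution. The EUCAST yeast recommendations were followed strictly, with one minor modification to improve growth. MIC was read as the endpoint.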

[3] = tested on: [Candida] intermedia; test: Antimicrobial activity against Candida intermedia by broth microdilution method; conditions: Sungouiella intermedia
How it was run: (§3)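 Clinical isolates from human patients, tested by broth microdilution using the AFST-EUCAST reference procedure for fermentative yeasts. The MIC was read per that reference method.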

[4] = tested on: Aureobasidium pullulans; test: Antimicrobial activity against Aureobasidium pullulans by broth microdilution method
[5] = tested on: Scytalidium hyalinum; test: Antimicrobial activity against Scytalidium hyalinum by broth microdilution method; conditions: Neoscytalidium hyalinum
How it was run: (§4)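 Filamentous fungus clinical isolates tested by the AFST-EUCAST reference broth microdilution method for moulds. For echinocandins, the endpoint was the minimum effective concentration: the lowest drug concentration giving aberrant hyphal growth, read with an inverted microscope.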

[6] = tested on: Trichosporon asahii; test: Antimicrobial activity against Trichosporon asahii by broth microdilution method; how it was run: as §2
[7] = tested on: Geotrichum candidum; test: Antimicrobial activity against Galactomyces geotrichum by broth microdilution method
[8] = tested on: Aspergillus sclerotiorum; test: Antimicrobial activity against Aspergillus sclerotiorum by broth microdilution method
How it was run: (§5)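 Clinical mould isolates, tested by broth microdilution using the AFST-EUCAST reference method for filamentous fungi. For echinocandins, the endpoint was the minimum effective concentration: the lowest drug concentration giving aberrant hyphal growth, read with an inverted microscope.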

[9] = tested on: Aspergillus ochraceus; test: Antimicrobial activity against Aspergillus ochraceus by broth microdilution method; how it was run: as §5
[10] = tested on: Aspergillus sydowii; test: Antimicrobial activity against Aspergillus sydowii by broth microdilution method; how it was run: as §5
[11] = tested on: Scopulariopsis brevicaulis; test: Antimicrobial activity against Scopulariopsis brevicaulis by broth microdilution method; how it was run: as §4
[12] = tested on: Neurospora sitophila; test: Antimicrobial activity against Chrysonilia sitophila by broth microdilution method; how it was run: as §5
[13] = tested on: Torulaspora delbrueckii; test: Antimicrobial activity against Candida coliculosa by broth microdilution method; how it was run: as §3
[14] = tested on: Fusarium oxysporum; test: Antimicrobial activity against Fusarium oxysporum by broth microdilution method; how it was run: as §5
[15] = tested on: Scedosporium apiospermum; test: Antimicrobial activity against Scedosporium apiospermum by broth microdilution method; how it was run: as §4
[16] = tested on: Kluyveromyces marxianus; test: Antimicrobial activity against Candida kefyr by broth microdilution method; how it was run: as §3
[17] = tested on: Phialemonium curvatum; test: Antimicrobial activity against Phialemonium curvatum by broth microdilution method; conditions: Thyridium curvatum; how it was run: as §4
[18] = tested on: Aspergillus niger; test: Antimicrobial activity against Aspergillus niger by broth microdilution method; how it was run: as §5
[19] = tested on: Pichia kudriavzevii; test: Antimicrobial activity against Candida krusei by broth microdilution method; how it was run: as §3
[20] = tested on: Fennellia nivea; test: Antimicrobial activity against Aspergillus niveus by broth microdilution method; how it was run: as §5
[21] = tested on: [Candida] inconspicua; test: Antimicrobial activity against Candida inconspicua by broth microdilution method; conditions: Pichia inconspicua; how it was run: as §3
[22] = tested on: Aspergillus versicolor; test: Antimicrobial activity against Aspergillus versicolor by broth microdilution method; how it was run: as §5
[23] = tested on: Fusarium reticulatum; test: Antimicrobial activity against Fusarium reticulatum by broth microdilution method; how it was run: as §4
[24] = tested on: Papiliotrema laurentii; test: Antimicrobial activity against Cryptococcus laurentii by broth microdilution method; how it was run: as §1
[25] = tested on: Fusarium solani; test: Antimicrobial activity against Fusarium solani by broth microdilution method; how it was run: as §4
[26] = tested on: Lewia infectoria; test: Antimicrobial activity against Alternaria infectoria by broth microdilution method; how it was run: as §5
[27] = tested on: Aspergillus glaucus; test: Antimicrobial activity against Aspergillus glaucus by broth microdilution method; how it was run: as §5
[28] = tested on: Pichia norvegensis; test: Antimicrobial activity against Candida norvegensis by broth microdilution method; how it was run: as §3
[29] = tested on: Candida albicans; test: Antimicrobial activity against Candida albicans by broth microdilution method; how it was run: as §3
[30] = tested on: Cryptococcus deneoformans; test: Antimicrobial activity against Cryptococcus neoformans var. neoformans by broth microdilution method; how it was run: as §1
[31] = tested on: Lecythophora hoffmannii; test: Antimicrobial activity against Lecythophora hoffmannii by broth microdilution method; conditions: Coniochaeta hoffmannii; how it was run: as §4
[32] = tested on: Lichtheimia corymbifera; test: Antimicrobial activity against Mycocladus corymbiferus by broth microdilution method; how it was run: as §4
[33] = tested on: Magnusiomyces capitatus; test: Antimicrobial activity against Dipodascus capitatus by broth microdilution method
[34] = tested on: Lomentospora prolificans; test: Antimicrobial activity against Scedosporium prolificans by broth microdilution method; how it was run: as §4
[35] = tested on: Rhizomucor; test: Antimicrobial activity against Rhizomucor spp.by broth microdilution method; how it was run: as §4
[36] = tested on: Paecilomyces lilacinus; test: Antimicrobial activity against Paecilomyces lilacinus by broth microdilution method; conditions: Purpureocillium lilacinum; how it was run: as §4
[37] = tested on: Saccharomyces cerevisiae; test: Antimicrobial activity against Saccharomyces cerevisiae by broth microdilution method
[38] = tested on: [Candida] zeylanoides; test: Antimicrobial activity against Candida zeylanoides by broth microdilution method; conditions: Dujonia zeylanoides; how it was run: as §3
[39] = tested on: Clavispora lusitaniae; test: Antimicrobial activity against Candida lusitaniae by broth microdilution method; how it was run: as §3
[40] = tested on: Exophiala jeanselmei; test: Antimicrobial activity against Exophiala jeanselmei by broth microdilution method

## CCCCCOc1ccc(-c2cc(-c3ccc(C(=O)N[C@H]4C[C@@H](O)[C@@H](O)NC(=O)[C@@H]5[C@@H](O)[C@@H](C)CN5C(=O)[C@H]([C@H](O)CC(N)=O)NC(=O)[C@H]([C@H](O)[C@@H](O)c5ccc(O)c(OS(=O)(=O)O)c5)NC(=O)[C@@H]5C[C@@H](O)CN5C(=O)[C@H]([C@@H](C)O)NC4=O)cc3)no2)cc1 [MICAFUNGIN] (X1-[Orn(4R-OH,5R-OH)]T[Hyp][hTyr(3S-OH,4S-OH,3'-OSO3H)][Gln(3R-OH)][Pro(3S-OH,4S-Me)]; lactam 1-C)
[1]
  MIC50: > 16 µg/mL
  MIC90: > 16 µg/mL
[2]
  MIC50: > 16 µg/mL
  MIC90: > 16 µg/mL
[3]
  MIC50: 0.03 µg/mL (≈ 0.0236 µM)
  MIC90: 0.12 µg/mL (≈ 0.0945 µM)
[4]
  MIC50: 0.03 µg/mL (≈ 0.0236 µM)
  MIC90: 0.06 µg/mL (≈ 0.0472 µM)
[5]
  MIC50: 0.03 µg/mL (≈ 0.0236 µM)
  MIC90: 0.06 µg/mL (≈ 0.0472 µM)
[6]
  MIC50: > 16 µg/mL
  MIC90: > 16 µg/mL
[7]
  MIC50: > 16 µg/mL
  MIC90: > 16 µg/mL
[8]
  MIC50: 0.06 µg/mL (≈ 0.0472 µM)
  MIC90: 0.25 µg/mL (≈ 0.197 µM)
[9]
  MIC50: 0.06 µg/mL (≈ 0.0472 µM)
  MIC90: 0.25 µg/mL (≈ 0.197 µM)
[10]
  MIC50: 0.03 µg/mL (≈ 0.0236 µM)
  MIC90: 0.03 µg/mL (≈ 0.0236 µM)
[11]
  MIC50: > 16 µg/mL
  MIC90: > 16 µg/mL
[12]
  MIC50: > 16 µg/mL
  MIC90: > 16 µg/mL
[13]
  MIC50: 0.03 µg/mL (≈ 0.0236 µM)
  MIC90: 0.12 µg/mL (≈ 0.0945 µM)
[14]
  MIC50: > 16 µg/mL
  MIC90: > 16 µg/mL
[15]
  MIC50: 0.03 µg/mL (≈ 0.0236 µM)
  MIC90: > 16 µg/mL
[16]
  MIC50: 0.03 µg/mL (≈ 0.0236 µM)
  MIC90: 0.03 µg/mL (≈ 0.0236 µM)
[17]
  MIC50: > 16 µg/mL
  MIC90: > 16 µg/mL
[18]
  MIC50: 0.03 µg/mL (≈ 0.0236 µM)
  MIC90: 0.06 µg/mL (≈ 0.0472 µM)
[19]
  MIC50: 0.03 µg/mL (≈ 0.0236 µM)
  MIC90: 0.06 µg/mL (≈ 0.0472 µM)
[20]
  MIC50: 0.06 µg/mL (≈ 0.0472 µM)
  MIC90: 0.25 µg/mL (≈ 0.197 µM)
[21]
  MIC50: 0.03 µg/mL (≈ 0.0236 µM)
  MIC90: 0.12 µg/mL (≈ 0.0945 µM)
[22]
  MIC50: 0.03 µg/mL (≈ 0.0236 µM)
  MIC90: 0.06 µg/mL (≈ 0.0472 µM)
[23]
  MIC50: > 16 µg/mL
  MIC90: > 16 µg/mL
[24]
  MIC50: > 16 µg/mL
  MIC90: > 16 µg/mL
[25]
  MIC50: > 16 µg/mL
  MIC90: > 16 µg/mL
[26]
  MIC50: > 16 µg/mL
  MIC90: > 16 µg/mL
[27]
  MIC50: 0.06 µg/mL (≈ 0.0472 µM)
  MIC90: 0.25 µg/mL (≈ 0.197 µM)
[28]
  MIC50: 0.03 µg/mL (≈ 0.0236 µM)
  MIC90: 0.12 µg/mL (≈ 0.0945 µM)
[29]
  MIC50: 0.03 µg/mL (≈ 0.0236 µM)
  MIC90: 0.03 µg/mL (≈ 0.0236 µM)
[30]
  MIC50: > 16 µg/mL
  MIC90: > 16 µg/mL
[31]
  MIC50: 0.03 µg/mL (≈ 0.0236 µM)
  MIC90: 0.06 µg/mL (≈ 0.0472 µM)
[32]
  MIC50: > 16 µg/mL
  MIC90: > 16 µg/mL
[33]
  MIC50: > 16 µg/mL
  MIC90: > 16 µg/mL
[34]
  MIC50: 8 µg/mL (≈ 6.3 µM)
  MIC90: > 16 µg/mL
[35]
  MIC50: > 16 µg/mL
  MIC90: > 16 µg/mL
[36]
  MIC50: > 16 µg/mL
  MIC90: > 16 µg/mL
[37]
  MIC50: 0.03 µg/mL (≈ 0.0236 µM)
  MIC90: 0.06 µg/mL (≈ 0.0472 µM)
[38]
  MIC50: 0.03 µg/mL (≈ 0.0236 µM)
  MIC90: 0.12 µg/mL (≈ 0.0945 µM)
[39]
  MIC50: 0.03 µg/mL (≈ 0.0236 µM)
  MIC90: 0.03 µg/mL (≈ 0.0236 µM)
[40]
  MIC50: 0.03 µg/mL (≈ 0.0236 µM)
  MIC90: 0.06 µg/mL (≈ 0.0472 µM)
